The record followed here is ChEMBL document CHEMBL1629712, “Design, synthesis and discovery of 5-hydroxyaurone derivatives as growth inhibitors against HUVEC and some cancer cell lines” (Eur J Med Chem, 2010).

One may read the IC50 as the concentration that gives 50% inhibition. High values mean a need for much substance, low ones inhibition by little substance. For orientation: CC50 means the concentration giving 50% cytotoxicity. A low value points to harm at low concentration.

One data set has as its system HUVEC. Description: Antiangiogenic activity in HUVEC after 96 hrs by MTT assay. In kind it is functional, cell-based. The conditions noted are these: Homo sapiens. In short, it runs like this: (§1)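 MTT viability. Seeding was 1000 cells/well for HUVEC, 1500 for MCF-7 and CCC-HPF-1, and 2000 for A549. After 20 h attachment, compound or carrier was added from 2% DMSO/PBS stocks (final DMSO 0.1%), in triplicate per concentration.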

The next data set deals with MCF7. In words: Antiproliferative activity against human MCF7 cells after 96 hrs by MTT assay. The conditions noted are these: MCF7, 96 h. For orientation: Tetrazolium dyes change colour on reduction, which living cells bring about.
A further data set has as its system A549. In words: Antiproliferative activity against human A549 cells after 96 hrs by MTT assay. In kind it is functional, cell-based. The conditions noted are these: A549, 96 h. Put shortly:
as §1

Data set [1] is described as follows: Antiproliferative activity against human CCC-HPF1 cells after 96 hrs by MTT assay. In kind it is cell-based. In short, it runs like this: as §1
Data set [2] in a line: Selectivity ratio of CC50 for human CCC-HPF1 cells to IC50 for HUVEC. Conditions: CCC-HPF1 cells versus HUVEC, read-out: Ratio CC50/IC50. The format is ADME, cell-based.

The structures appear in SMILES notation. Where only a bound is given, the exact number is not on record here.

Turning to `CO[C@@H]1[C@H](OC(=O)/C=C/C=C/C=C/C=C/C(=O)O)CC[C@]2(CO2)[C@H]1[C@@]1(C)O[C@@H]1CC=C(C)C` [FUMAGILLIN], the half-maximal inhibitory concentration (IC50) in the data set with HUVEC was 0.0089 µM; with MCF7, at least 50 µM; in the data set on A549 it was at least 50 µM.

Regarding `CN(C)c1ccc(/C=C2\Oc3ccc(O)cc3C2=O)cc1`, the IC50 worked out at 1.35 µM with HUVEC, 10.1 µM in the data set with MCF7 and 18.7 µM in the data set on A549. This molecule displayed a 50% cytotoxic concentration (CC50) at 96 h in data set [1] of 25.1 µM. In data set [2], the selectivity ratio worked out at 20.
